Hits are enriched below; roughly 1.8% of the tested compounds scored in any of these assays.
CHRM4 PAM: potentiates acetylcholine response at human M4 receptor; CHO-K1 hM4/Gqi5, Fluo-8 calcium fluorescence, ACh EC20; 0% = ACh EC20, 100% = maximal ACh; activation, % at 3 µM; AID 624126; 360,000 tested, 0.4% active;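 active = activation above its plate's cutoff, the mean activation of sample wells plus 3 SD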
Target sequence (P08173 whole entry, looked up): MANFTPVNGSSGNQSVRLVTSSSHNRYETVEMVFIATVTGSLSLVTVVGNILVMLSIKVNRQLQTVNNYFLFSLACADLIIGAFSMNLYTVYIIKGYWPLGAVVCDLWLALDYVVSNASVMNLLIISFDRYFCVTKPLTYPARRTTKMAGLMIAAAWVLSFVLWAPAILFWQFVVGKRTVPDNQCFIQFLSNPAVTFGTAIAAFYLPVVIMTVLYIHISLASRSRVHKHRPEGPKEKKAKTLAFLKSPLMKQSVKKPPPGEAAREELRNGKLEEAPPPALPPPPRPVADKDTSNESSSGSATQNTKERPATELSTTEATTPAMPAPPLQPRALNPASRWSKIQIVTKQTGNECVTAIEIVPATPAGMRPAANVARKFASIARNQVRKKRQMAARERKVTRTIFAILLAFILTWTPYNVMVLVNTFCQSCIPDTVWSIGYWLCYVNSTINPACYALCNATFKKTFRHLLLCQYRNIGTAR
M5 ag: agonists of human muscarinic M5 receptor (CHRM5). P08912. CHO-K1 hM5 cells, Fluo-8 calcium fluorescence; 0% DMSO wells, 100% maximal acetylcholine response. activation, % at 3 µM. 360,000 tested, 0.19% active;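 active = activation above the run's mean over test compounds plus 3 SD, cut at about 23% in these data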;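 note: signal is peak over basal fluorescence ratio across the kinetic read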
CHRM5 antagonist: antagonists of human muscarinic M5 receptor (CHRM5) | 360,000 tested, 0.59% active | P08912 | inhibition, % at 3 µM | CHO-hM5 cells, Fluo-8 calcium fluorescence, ACh EC80;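 active = inhibition above a per-plate cutoff, the mean of that plate's test compounds plus 3 SD, cut at about 27% in these data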;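 note: 0% = acetylcholine EC80 with DMSO and 100% = DMSO without agonist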
CHRM4 agonist: CHRM4 agonism in calcium assay. P08173. activation, % at 3 µM. 360,000 tested, 0.14% active. CHO-K1 hM4/Gqi5, Fluo-8 calcium fluorescence; vehicle 0%, full acetylcholine response 100%;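 active = activation above the run mean over all test wells plus 3 SD, cut at about 32% in these data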;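 note: peak over basal fluorescence ratio per well then scaled between controls; 0% = DMSO wells and 100% = acetylcholine at EC100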
M5 PAM: potentiates acetylcholine response at human M5 receptor | AID 624038 | P08912 | 360,000 tested, 0.3% active | CHO-K1 hM5, Fluo-8 calcium, ACh EC20 PAM; 0% = ACh EC20, 100% = ACh EC100 | activation, % at 3 µM;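 active = activation above the run cutoff, the mean activation of all test compounds plus 3 SD, cut at about 18% in these data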
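System – CHO-K1 hM5 cells · Compound – 3 µM, single dose · Incubation – compound preincubation 140 s before EC20 acetylcholine addition · Technique – Fluo-8 calcium fluorescence · Measure – Max/basal fluorescence ratio as % of EC20–EC100 ACh window · Benchmarks – low control EC20 acetylcholine (0%), high control EC100 acetylcholine (100%) · Replication – singlicate, one well per test compound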
M4 antag: CHRM4 antagonism in calcium assay; P08173; CHO-hM4 cells, ACh EC80, Fluo-8 calcium fluorescence; inhibition, % at 3 µM; 360,000 tested, 0.73% active;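 active = inhibition above its plate's cutoff, the mean inhibition of sample wells plus 3 SD, cut at about 27% in these data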;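 note: 0% = acetylcholine EC80 with DMSO and 100% = DMSO without agonist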
Starred values were filed as active, the others as inactive.

SMILES	CHRM4 PAM	M5 ag	CHRM5 antagonist	CHRM4 agonist	M5 PAM	M4 antag
Cc1ccccc1-c1cc(C(=O)NCc2cccc(C(F)(F)F)c2)nn1CC1CC(c2cccc([N+](=O)[O-])c2)=NO1 (stereo not given)	3	-2	4	4	-2	-1
Cc1ccc(C)[n+](CC(=O)c2ccc(-c3ccccc3)cc2)c1	-6	-9	-7	1	4	3
CSc1ncccc1C(=O)OCC(=O)Nc1ccc(N2CCOCC2)cc1	1	0	12	2	1	4
CCCCCC(=C/c1ccccc1)/C=N/Nc1ccc(S(=O)(=O)N2CCOCC2)cc1[N+](=O)[O-]	1	0	8	0	5	-9
COc1cccc(-c2csc(N3CCN(C(=O)Nc4ccc(Cl)cc4)CC3)n2)c1	-21	-4	28*	13	-34	20
c1ccc(-c2cc(-c3nc4ccccc4[nH]3)c3ccccc3n2)cc1	-17	0	29*	12	-18	24
Cc1ccc(O)c(C(=O)c2cc(C#N)c(=O)n(-c3nccs3)c2)c1	-18	34*	32*	57*	-17	26
Cn1ncc(Br)c1NC(=O)Nc1ccc(OC(F)(F)F)cc1	-20	4	27*	14	-21	-6
CCOC(=O)c1c(NC(=O)COC(=O)c2ccc(Cl)nc2)sc(C(=O)N(C)C)c1C	8	7	4	5	-3	-12
C[C@H](NC(=O)Nc1ccccc1F)C(=O)O	13	2	0	1	-2	0
CC(C)Cn1c(=O)c(C(=O)Nc2ccccc2S(N)(=O)=O)c(O)c2ccccc21	16	1	-8	0	15	0
COc1cccc(CNC(=O)CCCn2ncn3c(cc4occc43)c2=O)c1	-2	-1	12	1	-9	0
CCC(Sc1nc(N)cc(=O)[nH]1)C(=O)Nc1cc(C)on1 (stereo not given)	26*	-2	1	2	13	-14
CCc1nc2ccccc2c(C(=O)OCC(=O)Nc2cccc(S(=O)(=O)N3CCOCC3)c2)c1C	-19	4	11	11	-18	30*
CNCCNC[C@H](Cc1cccc2ccccc12)NCCc1ccccc1	-2	1	12	2	-1	5
Cc1cc2c3c(c1)C(C)CC(C)(C)N3C(=O)C2=O (stereo not given)	-7	19	2	2	-3	-10
COc1ccc(NC(=O)c2cccc(N3C(=O)C4CCC(C)CC4C3=O)c2)c(OC)c1 (stereo not given)	-11	-1	23	11	-6	9
CCOC(=O)c1c(-c2ccccc2)csc1NC(=O)/C(C#N)=C\c1ccc(O)c(OC)c1	1	31*	17	3	12	1
CCCCCc1ccc(OCCCC[n+]2cccc(C)c2)c(CCCCC)c1	-17	-10	21	1	-19	42*
Cc1cc(Cl)c(S(=O)(=O)N2CCSCC2)cc1OCC(N)=O	19*	3	-16	4	-1	1
Cc1occc1C(=O)N=Nc1c(O)n(C)c2ccccc12	29*	-2	-8	2	2	13
NS(=O)(=O)c1ccc(NC(=O)C2Cc3ccccc3C(=O)O2)cc1 (stereo not given)	26*	0	-6	2	7	-9
COC(=O)N1C(=O)[C@](c2ccc(Cl)cc2)(C(C)C)N1C(=O)OC	-8	4	18	20	-18	10
CC1CCN(C(C)C(=O)Nc2ccc(S(=O)(=O)N3CCCC3)cc2)CC1 (stereo not given)	-16	-10	14	2	-38	78*
CN(C)S(=O)(=O)c1cccc(C(=O)OCC(=O)Nc2sccc2C(N)=O)c1	-20	15	16	30	-20	38*
SMILES	CHRM4 PAM	M5 ag	CHRM5 antagonist	CHRM4 agonist	M5 PAM	M4 antag
CC(C)C(=O)Nc1cc(=O)[nH]c2ncnn12	19*	-2	-3	0	1	-11
Cc1ccc(C)c(NC(=O)C(c2ccccc2)N2CCN(CC(=O)N3CCOCC3)CC2)c1 (stereo not given)	-1	0	5	4	-1	-4
CN(C1CCCCC1)S(=O)(=O)c1ccc2c(c1)c(=O)c(C(=O)NCCN1CCCC1)cn2C	-12	-3	-4	1	3	2
Cc1ccc(SC[C@H](C)CN2CC[C@H](C(C)(C)C)CCC2=O)cc1	-1	0	14	-1	-7	17
Cc1ccc(C(=O)NCCCN2CCN(CCCNC(=O)c3ccc(C)cc3)CC2)cc1	-12	-12	1	-1	0	-13
CC1(C)Cc2c(sc3nc(N/N=C/c4ccccc4)[nH]c(=O)c23)CO1	9	9	24	2	25*	1
O=C(NCc1ccco1)C1c2ccccc2Oc2ccccc21	-8	-11	1	4	-3	27*
C=CCSc1nnc(NC(=O)CN2C(=O)NC3(CCCC3)C2=O)s1	18*	-6	8	0	1	-17
N#CC1C(=O)c2ccccc2C1c1ccccc1 (stereo not given)	-10	-8	29*	5	-39	59*
COc1ccccc1C(=O)NC(=O)COC(=O)CNC(=O)c1ccccc1F	0	2	-2	1	-1	6
CC(C(=O)NC(=O)NC1CCCCC1)N1CCN(C(c2ccccc2)c2ccccc2)CC1 (stereo not given)	-27	-4	8	-1	-8	37*
CCNC(=O)C1CCCN(Cc2cc(C(F)(F)F)ccc2Cl)CC1 (stereo not given)	4	0	4	0	-5	-7
Cc1ccc2oc(C(=O)NCC(c3ccco3)N(C)C)c(C)c2c1 (stereo not given)	-6	-4	-2	1	2	-2
CCc1nc2ccc(C(=O)NCC3CCCCC3)cn2c1N(C)Cc1ccc(OC)cc1	-12	-4	1	4	-10	4
O=C(O)CCNC(=O)C12CC3CC(CC(C3)C1)C2	5	2	-2	1	3	-3
CCN(C(=O)C1CCN(c2nc(-c3ccc(OC)cc3)no2)CC1)c1ccc(OC)cc1	-7	6	28*	13	-20	-4
Cc1cc(NC(=O)CSCC(=O)OCC(=O)c2ccc(Br)cc2)no1	-1	4	-7	6	1	-14
CC(=O)C1=C(C)NC(SCC(=O)c2ccc(Cl)c(Cl)c2)=C(C#N)C1c1ccco1 (stereo not given)	14	1	-4	8	-3	-7
CC(Oc1ccccc1)c1nnc(SCC(=O)NC2CC2)n1C (stereo not given)	20*	-4	3	2	-7	1
c1ccc(OCc2noc(CN3CC[C@@H]4CCCC[C@H]4C3)n2)cc1	5	10	7	2	22*	0
COc1ccc(-c2c[n+](CC(=O)OC3CC(C)CCC3C(C)C)c3n2CCC3)cc1 (stereo not given)	-24	-15	65*	1	-31	34*
